Data reported in ChEMBL document CHEMBL1821687, “Discovery, synthesis, and biological evaluation of novel SMN protein modulators” (J Med Chem, 2011).

Columns and labels:
[1] = biological target: Survival motor neuron protein (Homo sapiens) (UniProt Q16637); experiment: Activation of SMN expressed in HEK293 cells assessed as concentration required to reach 50% of maximum luciferase signal by SMN2-promotor driven luciferase reporter gene assay; format: cell-based
Procedure, shortened: (§1)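 HEK-293 cells stably carrying the SMN2 reporter construct, kept in DMEM with 10% FCS, glutamax, pyruvate, pen/strep and 200 µg/mL hygromycin, and assayed without hygromycin. 2,000 cells/well were plated and adhered overnight at 37 °C, 5% CO2. Compounds were added as a 7-point titration, 50 µM to 25 nM final, in 0.46% DMSO, for 30–36 h. OneGlo luminescence was normalized to 4.5 mM sodium butyrate (100%) and DMSO (0%).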

[2] = biological target: Survival motor neuron protein (Homo sapiens) (UniProt Q16637); experiment: Activation of SMN expressed in HEK293 cells assessed as rate of induction by SMN2-promotor driven luciferase reporter gene assay relative to basal level; format: cell-based; set-up: concentration or dose not given beside the values; procedure, shortened: as §1

Chain of Survival motor neuron protein (Homo sapiens) (Q16637 whole entry): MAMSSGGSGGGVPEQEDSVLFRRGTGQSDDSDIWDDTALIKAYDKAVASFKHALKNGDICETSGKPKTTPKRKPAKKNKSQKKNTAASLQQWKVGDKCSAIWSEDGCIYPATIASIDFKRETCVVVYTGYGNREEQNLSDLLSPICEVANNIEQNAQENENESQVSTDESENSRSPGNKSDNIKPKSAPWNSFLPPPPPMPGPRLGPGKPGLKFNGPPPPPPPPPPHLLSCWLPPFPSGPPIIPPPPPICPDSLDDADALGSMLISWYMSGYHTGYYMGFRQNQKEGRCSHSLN

| SMILES | Activity [1] [µM] | Activity [2] [%] |
| --- | --- | --- |
| NC(=O)C1CCN(c2ncc(-c3cccc(N4CCCCC4)c3)s2)CC1 | 1.54 | 565 |
| CC(=O)C1CCN(c2ncc(-c3cccc(N(C)C)c3)s2)CC1 | 3.07 | 224 |
| N#CC1CCN(c2nc(-c3ccc(Br)cc3)cs2)CC1 | 30.7 | 78 |
| c1c[nH]c(C2CCN(c3ncc(-c4ccc5c(c4)OCCCO5)s3)CC2)n1 | 2.44 | 129 |
| NC(=O)C1CCN(c2nc(-c3ccc([N+](=O)[O-])cc3)cs2)CC1 | 15.4 | 254 |
| Brc1ccc(-c2csc(N3CCNCC3)n2)cc1 | 24.4 | -97 |
| Brc1ccc(-c2csc(N3CCCCC3)n2)cc1 | 19.4 | 272 |
| NC(=O)C1CCN(c2nc(-c3ccc4occc(=O)c4c3)cs2)CC1 | 15.4 | 589 |
| Cc1ccc(-c2nnc(N3CCC(C(N)=O)CC3)s2)cc1 | 0.244 | 54 |
| NC(=O)C1CCN(c2nc(-c3ccc4c(c3)OCC4)cs2)CC1 | 12.2 | 401 |
| COc1cccc(-c2csc(N3CCC(C(N)=O)CC3)n2)c1 | 1.94 | 357 |
